A selection: hits, their analogues and other compounds. The true share with any hit is near 5.4%.
HePTP inhibitor: inhibitors of human HePTP phosphatase, primary screen, biochemical, absorbance, leukemia target; inhibition, % at 20 µM; recombinant HePTP phosphatase activity, OD absorbance; hit rate 0.64% among 110,000; in the data active = inhibition above about 50%
PostGolgi ctrl: growth inhibition of yeast control strain, primary screen, counter-screen for post-Golgi transport modulator project; efflux-deficient yeast background strain, growth absorbance A615, 16 h; inhibition, % at 10 µM; hit rate 5% among 98,000
PLAP act: PLAP enzyme activators, biochemical, luminescence, HTS. hit rate 1.2% among 96,000. purified PLAP enzyme, luminescent substrate read-out; stronger effect = higher value. AID 696, 2007. activation fold at 20 µM; in the data active = activation fold above about 2
Target sequence (P05187 whole entry, looked up): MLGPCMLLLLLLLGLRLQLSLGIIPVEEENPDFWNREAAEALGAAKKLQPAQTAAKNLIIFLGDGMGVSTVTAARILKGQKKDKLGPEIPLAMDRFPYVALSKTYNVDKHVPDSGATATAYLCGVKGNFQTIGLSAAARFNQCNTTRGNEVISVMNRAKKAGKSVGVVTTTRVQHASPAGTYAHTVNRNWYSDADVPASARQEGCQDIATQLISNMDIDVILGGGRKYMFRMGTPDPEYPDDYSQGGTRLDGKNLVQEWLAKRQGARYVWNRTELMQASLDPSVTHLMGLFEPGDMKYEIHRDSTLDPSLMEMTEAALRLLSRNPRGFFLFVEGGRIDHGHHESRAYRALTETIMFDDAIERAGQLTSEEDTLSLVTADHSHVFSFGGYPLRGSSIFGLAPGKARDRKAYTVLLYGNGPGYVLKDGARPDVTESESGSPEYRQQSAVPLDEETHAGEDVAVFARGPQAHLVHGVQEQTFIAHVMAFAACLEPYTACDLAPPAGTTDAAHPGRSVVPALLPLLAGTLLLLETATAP
Ecoli tolC: growth inhibitors of E. coli tolC mutant, primary screen, strain BW25113 ΔtolC::kan, 384-well. hit rate 2.2% among 65,000. growth inhibition, % at 10 µM (by protocol). OD615;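 active = growth inhibition at or above a cutoff equal to the mean over every tested compound plus 3 SD, cut at about 60% in these data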;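 note: growth measured after 20 h incubation at 37 °C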
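Test system: E. coli BW25113 ΔtolC::kan bacteria | Medium: Kanamycin-containing LB broth (50 µg/mL) | Dosing: One dose of 10 µM final | Times: 20 h incubation with compound, 37 °C | Detection: Optical density read at 615 nm | Read-out basis: Percent growth inhibition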
PostGolgi yeast: phenotypic screen on post-Golgi transport, primary screen; inhibition, % at 10 µM; AID 739, 2007; post-Golgi transport phenotypic cell assay; hit rate 0.9% among 98,000;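 note: yeast cells grown in 1536-well plates; yeast grown about 18 h at 30C before absorbance read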
E coli WT exp: growth inhibitors of wild-type E. coli, primary screen, strain BW25113, expanded library, OD600; OD600 absorbance; growth inhibition, % at 100 µM; hit rate 0.15% among 98,000;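 active = growth inhibition above about 50% at one test dose, limit read from the data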;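 note: growth measured after 20 h incubation at 37 °C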
Numbers stand for hits; . = inactive; / = no result given. Cut-off read from the data, not from the text of the source, unless noted: active = inhibition above about 30%; inactive = the rest.

SMILES	HePTP inhibitor	PostGolgi ctrl	PLAP act	Ecoli tolC	PostGolgi yeast	E coli WT exp
Cc1ccc2c(C)nc(Nc3nc(CSc4nc5ccccc5[nH]4)cc(=O)[nH]3)nc2c1	/	.	2.2	/	.	.
O=C1OC(c2ccc3c(c2)OCO3)N(C(=O)c2ccc(Cl)c(Cl)c2)c2ccccc21 (stereo not drawn)	/	30	.	/	.	.
Nc1nc(CSc2n[nH]c(-c3ccccc3)n2)nc(Nc2ccccc2)n1	.	.	.	.	.	.
O=C(/C=C/c1cccnc1)c1ccc(NC(=O)c2cccc(Br)c2)cc1	/	40	.	/	.	.
O=C(O)c1ccc(-c2ccc(/C=C3\SC(=S)N(c4ccc([N+](=O)[O-])cc4)C3=O)o2)cc1	103	/	/	/	/	/
[O-][n+]1c2c(c3c4non(O)c4ccc31)CCCC2	/	82	.	/	31	.
O=C(c1ccc(Br)cc1)N1CCN(S(=O)(=O)c2ccccc2)CC1	.	35	.	.	.	.
C=CCSc1nc2ccccc2n1C(=O)/C=C/c1ccc(OC)c(OC)c1	/	.	.	/	.	.
Cc1cc(=O)[nH]c(Nc2nc(C)c3cccc(C)c3n2)n1	.	/	/	/	/	/
CCc1ccc(S(=O)(=O)NCCc2csc(-c3ccccc3)n2)s1	/	41.5	.	92.8	.	.
Cc1cc(C)c2cc(CN(CC3CCCO3)S(=O)(=O)c3ccc4c(c3)OCCO4)c(=O)[nH]c2c1 (stereo not drawn)	.	.	.	67	.	.
Cc1ccc(S(=O)(=O)NC(=O)Nc2cc(C)ccc2F)cc1	.	.	.	.	.	.
Cc1nnc(SCc2cc(=O)[nH]c(Nc3nc(C)c4ccccc4n3)n2)s1	.	/	/	.	/	/
CCc1nc(NC(C)C)c2oc3ccccc3c2n1	.	.	/	.	.	.
Cc1[nH]c(=O)[nH]c(=O)c1S(=O)(=O)NCC12CC3CC(CC(C3)C1)C2	.	43	.	.	.	.
CC1=C(C(=O)OC2CCCC2)C(c2ccccc2Cl)C2=C(CC(C)(C)CC2=O)N1 (stereo not drawn)	.	/	/	/	/	/
COC(=O)Nc1nnc(CCc2ccccc2)s1	.	.	.	.	.	.
C=CCN1C(=O)C(CC(=O)O)SC1=Nc1c(C)n(C)n(-c2ccccc2)c1=O (stereo not drawn)	.	.	.	.	.	.
O=C(CSc1nccn1-c1ccc(F)cc1)Nc1ccc2c(c1)OCO2	.	.	.	.	.	.
O=C(CCl)c1ccc(Cc2ncc(C(F)(F)F)cc2Cl)s1	/	.	.	/	85.6	.
O=C1NCCN1C(=O)C12CC3CC(CC(C3)C1)C2	.	.	.	.	.	.
Cc1cc(C)c(C)c(S(=O)(=O)N2CCC(C(=O)OCC(=O)N3c4ccccc4NC(=O)C3(C)C)CC2)c1C	/	.	.	/	.	.
COC(=O)C1=C(C)NC(C)=C(C(=O)OC)C1/C=C/c1ccccc1	.	.	.	/	.	.
CCc1ccc(NC(=O)c2ccc3nc(N)sc3c2)cc1	/	.	.	/	.	.
Cc1ccc(C(=O)Nc2ccc(C(=O)/C=C/c3cccnc3)cc2)cc1	.	/	/	/	/	/
SMILES	HePTP inhibitor	PostGolgi ctrl	PLAP act	Ecoli tolC	PostGolgi yeast	E coli WT exp
Cc1ccccc1-n1nc(C)c2cc(C(=O)N3CCN(S(=O)(=O)c4ccc(F)cc4)CC3)sc21	.	.	.	.	37	.
Cc1ccc(CNc2nc(N)c([N+](=O)[O-])c(Nc3cccc(F)c3)n2)cc1	/	46	.	/	.	.
CC(C)(C)c1[nH]nc2c1C(Cc1ccccc1)C(C#N)=C(N)O2 (stereo not drawn)	.	40	.	64	.	.
CCOC(=O)c1cnc(-n2nc(C)cc2C)nc1NC1CCCCC1	.	67	.	100	87	.
COc1ccc(C2=NOC3(CC(=O)N(c4ccc(F)cc4)C3=O)C2)c(OC)c1 (stereo not drawn)	/	.	.	/	.	.
Cc1ccc(NC(=O)c2nn(C34CC5CC(CC(C5)C3)C4)cc2[N+](=O)[O-])cc1	/	61	.	/	79	.
O=C(Nc1ccc(N2CCN(Cc3ccccc3)CC2)cc1)c1ncn[nH]1	.	31	.	.	.	.
O=C(c1ccccc1)c1nc[nH]c1C(=O)Nc1ccccn1	.	.	2.2	.	.	.
O=C(NN1C(=O)/C(=C/c2ccccc2)SC1=S)c1ccccc1Br	.	/	/	/	/	/
CCN(CC)C(NC(=O)Cc1ccccc1)C(Cl)(Cl)Cl (stereo not drawn)	/	.	.	/	.	.
c1ccc(Cc2nnc(N3CCOCC3)c3ccccc23)cc1	/	45	.	/	.	.
Cc1[nH]n2c(=O)cc(C(C)(C)C)nc2c1-c1ccccc1	.	.	.	100	.	.
CC(=Nc1cccc(C)c1)c1sc2ccccc2c1O	/	.	.	/	.	.
Brc1ccccc1OCCCOc1cccc2cccnc12	.	/	/	/	/	/
CCCOc1ccc(C(=O)Nc2ccc(Cl)cn2)cc1	.	.	.	/	.	.
COCCN(CCOC)C(=O)C12CCC(C)(C(=O)C1)C2(C)C (stereo not drawn)	.	.	.	.	.	.
Cc1ccc(N(CC(O)CN2CCCC2)S(=O)(=O)c2ccc(C)cc2)cc1 (stereo not drawn)	.	46.1	.	.	.	.
Cc1ccc(C(=O)/C=C/Nc2ccccc2C(N)=O)o1	.	.	.	.	.	.
CCCC1=NN2C(=N)/C(=C/c3ccc(-c4ccc([N+](=O)[O-])cc4C)o3)C(=O)N=C2S1	82	/	/	/	/	/
CCC(=O)Nc1nonc1-c1nc2ccccc2n1CCC(C)C	.	36	.	.	.	.
Cc1ccc(-c2cc(C(=O)NCCN3CCOCC3)no2)cc1	.	30.4	.	.	.	.
CCOC(=O)CSc1nnc(-c2cccc(OC)c2)n1-c1ccccc1	93.8	/	/	/	/	/
CCc1cc2cc(C(=O)N3CCN(c4ccccc4)CC3)sc2s1	/	.	.	/	.	.
O=C(CSCC(=O)N1CCCCC1)Nc1nc(-c2ccc(Cl)s2)cs1	.	72	.	.	32	.
O=S(=O)(c1ccc2nc(Cc3ccccc3)[nH]c2c1)N1CCOCC1	.	.	2.2	.	.	.
SMILES	HePTP inhibitor	PostGolgi ctrl	PLAP act	Ecoli tolC	PostGolgi yeast	E coli WT exp
COc1cc(C2NC(=O)NC(c3ccccc3)=C2C(C)=O)ccc1OCC(=O)O (stereo not drawn)	.	.	.	.	.	.
COc1cc(OC)c(C#N)c(S(=O)Cc2ccccc2)c1 (stereo not drawn)	.	36	.	.	.	.
O=C1NC(=S)N/C1=C/c1ccc(OCc2cccc(C(=O)O)c2)cc1	103	/	/	/	/	/
CCCCN(Cc1ccccc1)S(=O)(=O)c1cc(Br)cc2c1N(C(C)=O)C(C)C2 (stereo not drawn)	/	36	.	/	.	.
O=S(=O)(NCc1csc(-c2ccccc2)n1)c1ccc(Cl)s1	.	32.6	/	.	.	.
Cc1ccc(-n2nnnc2SCC(=O)Nc2cccc(NC(=O)c3ccco3)c2)cc1C	.	38	.	.	.	.
c1ccc(-c2csc(N3CCCCCC3)n2)cc1	.	.	.	.	.	.
CCCCC(CC)CNC(=O)C1C2C=CC(C2)C1C(=O)O (stereo not drawn)	/	.	.	/	.	.
